# Experimental data pooled from the literature.
# Target: MAP kinase-activated protein kinase 2 (MAPKAPK2, Homo sapiens, UniProt P49137)
Compound,assay,setting,measurement,value
CC(C)(C)c1nc2c(s1)c1nc(N)ncc1c1ccc(NS(=O)(=O)c3c(F)cccc3F)c(F)c12,"enzyme activity, inhibitor, radiometric",1 µM,remaining activity,69%
Cn1nc(C(=O)NCc2ccc(C(=O)O)cc2)cc1-c1ccc2[nH]ccc2c1,"cell-free assay, competition with immobilised ligand",0.1 µM,remaining binding,55%
CC(C)(O)[C@H]1CC[C@H](Nc2ccc3ncc(-c4cccc(C(F)(F)F)c4)n3n2)CC1,"enzyme activity, inhibitor",1 µM,remaining activity,105%
COc1cc(Nc2c(C#N)cnc3cc(OCCCN4CCN(C)CC4)c(OC)cc23)c(Cl)cc1Cl,cell-free assay,0.5 µM,remaining signal,94.7%
Cc1cnc(NC2CCOCC2)nc1-n1cnc(C(=O)NC(CN)c2cc(F)cc(Cl)c2)c1 (stereo not shown),"enzyme activity, inhibitor, radiometric",1 µM,remaining activity,108%
COc1cc2ncnc(Nc3ccc(Oc4ccccc4)c(C)c3C)c2cc1OC,"enzyme activity, inhibitor",1 µM,inhibition,-17%
FC(F)(F)Oc1cccc(-c2cnc3ccc(-c4ccncc4)nn23)c1,"enzyme activity, inhibitor, radiometric",1 µM,activity vs control,93%
Cc1sc(C(=O)NC2COC2)cc1-n1cc(NC(=O)Nc2c(F)cccc2Cl)cn1,"enzyme activity, inhibitor",10 µM,remaining activity,93.6%
CCS(=O)(=O)c1cc2cc(C[C@@](O)(CC(C)(C)c3ccc(F)cc3C(N)=O)C(F)(F)F)[nH]c2cn1,"cell-free assay, competition with immobilised ligand",1 µM,remaining binding,100%
CC(C)(C)C(=O)c1sc(NC2CCCCC2)nc1N,"enzyme activity, inhibitor",10 µM,remaining activity,102%
Cn1cc(Cl)c2c(Oc3c(F)cc(Nc4cc(Cl)nc(N)n4)cc3F)ccnc21,"cell-free assay, competition with immobilised ligand",0.1 µM,remaining binding,100%
CN(C)C1CCN(CC#Cc2nn(C3CCCC3)c3nc(NCc4ccccc4)ncc23)C1 (stereo not shown),"enzyme activity, inhibitor, FRET",1 µM,inhibition,-2%
CC/C(=N\NC(=O)NCc1cccc(O)c1)c1ccc(O)c(C)c1O,"enzyme activity, inhibitor",0.1 µM,inhibition,-0.7%
Cc1ccc(Nc2nccc(N(C)c3ccc4c(C)n(C)nc4c3)n2)cc1S(N)(=O)=O,"enzyme activity, inhibitor",10 µM,inhibition,11%
Clc1ccc(Nc2nnc(Cc3ccncc3)c3ccccc23)cc1,cell-free assay,0.5 µM,remaining signal,98.8%
Cc1noc([C@H]2C[C@@H](c3ccc(C(F)(F)F)cc3)CN(C(=O)N3CCS(=O)(=O)C3)C2)n1,"cell-free assay, competition with immobilised ligand",1 µM,remaining binding,97%
N#CCCc1ccc2c(c1)-c1[nH]c3ccc([N+](=O)[O-])cc3c1CC(=O)N2,cell-free assay,0.5 µM,remaining signal,83.4%
Nc1ncnc2occ(-c3ccc(NC(=O)Nc4cc(C(F)(F)F)ccc4F)cc3)c12,"cell-free assay, inhibitor",20 µM,remaining signal,86%
C[C@H](NC(=O)c1cnc2n1[C@](C)(Cc1ccc(C#N)cc1)C(=O)N2c1cc(Cl)c(F)c(Cl)c1)C(=O)NC1(c2ccccn2)CC1,"cell-free assay, competition with immobilised ligand",1 µM,remaining binding,100%
CCN(CC)c1ccc(C2=NNC(=O)CC2C)cc1[N+](=O)[O-] (stereo not shown),"enzyme activity, inhibitor",10 µM,remaining activity,86%
CC(C)c1ccc(NC(=O)c2cccs2)c(-c2nc3ccccc3[nH]c2=O)c1,"enzyme activity, inhibitor",1 µM,activity vs control,103%
C=CC(=O)Nc1cc(Nc2nccc(Nc3cc(Cl)c(F)cc3C(C)(C)O)n2)c(OC)cc1N1CC[C@@H](N(C)C)C1,"enzyme activity, inhibitor",1 µM,inhibition,4%
FC(F)c1nc2ccccc2n1-c1nc(N2CCOCC2)nc(N2CCOCC2)n1,"enzyme activity, inhibitor",10 µM,remaining activity,91%
CNC(=O)c1cc(Oc2ccc(NC(=O)Nc3ccc(Cl)c(C(F)(F)F)c3)cc2)ccn1,"enzyme activity, inhibitor",0.3 µM,inhibition,4%
CCc1ccccc1C(=O)Nc1n[nH]c2c(C)c(F)c(C3C(C#N)=C(C)N(C)C(C)=C3C#N)cc12,"cell-free assay, competition with immobilised ligand",1 µM,remaining binding,100%
CS(=O)(=O)Nc1cccc(-c2csc(NC(=O)CSc3nc4nccnc4c(=O)n3CCc3ccccc3)n2)c1,"enzyme activity, inhibitor",10 µM,inhibition,1%
COc1cc(Nc2cnc(C#N)c(O[C@H](C)CN(C)C)n2)ncc1-c1cnn(C)c1,"enzyme activity, inhibitor, radiometric",10 µM,remaining activity,104%
CNc1cccc2cc(C(=O)Nc3ccc(C(=O)O)cc3)c(=O)[nH]c12,"enzyme activity, inhibitor",10 µM,inhibition,11%
CCC(=N\O)/C(C)=C/c1ccc(F)cc1,"cell-free assay, competition with immobilised ligand",1 µM,remaining binding,69%
Cc1ccc(NC(=O)c2ccc(C)c(C(F)(F)F)c2)cc1C#Cc1nn(C2CCC(O)CC2)c2ncnc(N)c12 (stereo not shown),cell-free assay,10 µM,remaining signal,104%
Cc1ccc(C(=O)Nc2ccc(CN3CCN(C)CC3)c(C(F)(F)F)c2)cc1C#Cc1cnc2cccnn12,"enzyme activity, inhibitor",23.5 nM,remaining activity,100%
C[C@H](c1ccnc(Nc2nc3ccc(-c4cc(N(C)C)ncn4)cc3[nH]2)c1)N1CCN(C(=O)CC(F)(F)F)CC1,"cell-free assay, competition with immobilised ligand",0.1 µM,remaining binding,100%
CCN(CC)CCNC(=O)c1c(C)[nH]c(/C=C2\C(=O)Nc3ccc(F)cc32)c1C,"enzyme activity, inhibitor",10 µM,inhibition,15%
Cn1c(=O)n(-c2ccc(C(C)(C)C#N)cc2)c2c3cc(-c4cnc5ccccc5c4)ccc3ncc21,"enzyme activity, inhibitor",10 µM,remaining activity,99%
